These results are taken from ChEMBL document CHEMBL1122650, “Synthesis and central nervous system properties of 2-[(alkoxycarbonyl)amino]-4(5)-phenyl-2-imidazolines” (J Med Chem, 1984).

The source made the active and inactive calls. The calls are words filed in the database; no cut-off is given here.

The species named for data set [1] is Mus musculus. The data set is described as follows: Compound was evaluated for maximal electroshock antagonism (MES) against mice. Type of data set: functional. In outline: (§1)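 Male HLa (ICR) BR mice, groups of eight to ten, dosed ip (aqueous solution) 15 min before transcorneal electroshock (50 mA, 0.2 s). End point: abolition of tonic hind-limb extension; quantal ED50 by Litchfield-Wilcoxon.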
(In general: In the maximal electroshock model the usual endpoint is tonic extension of the hind limbs.)

The nature of data set [2]: Lethal dose in mouse, in groups of ten. Type of data set: toxicity, organism-based. The settings on record: in vivo.
Data set [3] is filed under the species Mus musculus. Nature of the data set: Mouse behavior activity was determined; Stimulant Weak. Type of data set: functional, organism-based. A digest of the protocol: (§2)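 Male Simonsen (ICR) fBR mice, 18-24 g, groups of three, given 3, 10, 30, 100, 300 or 1000 mg/kg ip as aqueous solution and observed for behavioral profile; deaths followed up to 7 days.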

Data set [4] can be described thus: HPLC capacity factor (k'). Type of data set: ADME.
Data set [5] is filed under the species Mus musculus. Nature of the data set: Mouse behavior activity was determined; D=Depressant. Type of data set: functional, organism-based. In outline:
as §2

Data set [6] relates to Mus musculus. Nature of the data set: Compound was evaluated in vivo for reserpine hypothermia after oral administration in mouse. Type of data set: functional. A digest of the protocol: (§3)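 Male HLa (ICR) BR mice, 18-24 g, in groups of eight; reserpine 5 mg/kg ip given 2 h before oral test compound as aqueous solution. Rectal temperature taken hourly; 1-4-h hypothermia assessed by analysis of variance.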

The species named for data set [7] is Mus musculus. Nature of the data set: Compound was evaluated for maximal electroshock antagonism (MES) against mice;I= Inactive. Type of data set: functional, organism-based. A digest of the protocol: as §1
Data set [8] is filed under the species Mus musculus. The data set is described as follows: Evaluated for antagonism of reserpine induced hypothermia. Type of data set: functional. A digest of the protocol: as §3
The species entered for data set [9] is Mus musculus. Nature of the data set: Mouse behavior activity was determined;D= Depressant. Type of data set: functional, organism-based. In outline:
as §2

Data set [10] is filed under the species Mus musculus. The data set is described as follows: Righting ability was determined in mice before rapid rolling (unaroused). Type of data set: functional. A digest of the protocol:
(§4)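 Male Simonsen (ICR) fBR mice, 18-24 g, groups of ten, dosed with aqueous compound. Righting ability checked before (unaroused) and after (aroused) rapid rolling in the hand; ED50 by Litchfield-Wilcoxon method.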

The species named for data set [11] is Mus musculus. Nature of the data set: Compound was evaluated for antagonism of reserpine induced hypothermia. Type of data set: functional. A digest of the protocol:
as §3

For data set [12], the species on record is Mus musculus. The data set is described as follows: Righting ability was determined in mice after rapid rolling (aroused). Type of data set: functional. A digest of the protocol:
as §4

The species entered for data set [13] is Mus musculus. The data set is described as follows: Compound was evaluated for antagonism of reserpine induced hypothermia;. 5-2.5 excessive variability. Type of data set: functional, organism-based. In outline:
as §3

Data set [14] is filed under the species Mus musculus. Nature of the data set: Mouse behavior activity was determined;D= Depressant. Type of data set: functional, organism-based.
The species named for data set [15] is Mus musculus. Nature of the data set: Compound was evaluated for antagonism of reserpine induced hypothermia;I= Inactive. Type of data set: functional, organism-based. A digest of the protocol:
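Male HLa (ICR) BR mice (18-24 g), groups of eight, dosed ip with 5 mg/kg reserpine 2 h before oral test compound given as aqueous solution. Rectal temperature measured hourly; 1-4-h thermia assessed by analysis of variance.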

For data set [16], the species on record is Mus musculus. The data set is described as follows: Mouse behavior activity was determined; Dwk= Depressant Weak. Type of data set: functional, organism-based. In outline: as §2
For data set [17], the species on record is Mus musculus. The data set is described as follows: Compound was evaluated for maximal electroshock antagonism (MES) against mice; Inactive. Type of data set: functional, organism-based. In outline: as §1
In data set [18] the test system is Mus musculus. The data set is described as follows: Compound was evaluated in vivo for reserpine hypothermia after oral administration in mouse. Minimum active dose was reported; 10-30% reduction. Type of data set: functional, organism-based. A digest of the protocol:
as §3

For data set [19], the system named is Mus musculus. The data set is described as follows: Evaluated in vivo for reserpine hypothermia after oral administration in mouse. Minimum active dose was reported; Inactive. Type of data set: functional, organism-based. In outline: as §3
The test system of data set [20] is Mus musculus. Nature of the data set: Compound was evaluated for maximal electroshock antagonism (MES) against mice; Inactive at 30 mg/kg. Type of data set: functional, organism-based. Also noted: dose 30 mg/kg. A digest of the protocol: as §1
Data set [21] is filed under the species Mus musculus. The data set is described as follows: Compound was evaluated for antagonism of reserpine induced hypothermia; I=inactive. Type of data set: functional, organism-based. A digest of the protocol: as §3
The species named for data set [22] is Mus musculus. Nature of the data set: Compound was evaluated for maximal electroshock antagonism (MES) against mice; I=inactive. Type of data set: functional, organism-based. A digest of the protocol:
as §1

The species named for data set [23] is Mus musculus. The data set is described as follows: Mouse behavior activity was determined; Dwk=Depressant (Weak). Type of data set: functional, organism-based. A digest of the protocol: as §2
Data set [24] deals with Mus musculus. Nature of the data set: Compound was evaluated in vivo for reserpine hypothermia after oral administration in mouse. Minimum active dose was reported, with the percent reversal at 10 mg/kg; I=inactive. Also noted: dose 10 mg/kg. Type of data set: functional, organism-based. In outline:
as §3

Data set [25] is filed under the species Mus musculus. Nature of the data set: Mouse behavior activity was determined; Dwk= Depressant(Weak). Type of data set: functional, organism-based. A digest of the protocol: as §2
Data set [26] relates to Mus musculus. Nature of the data set: Compound was evaluated in vivo for reserpine hypothermia after oral administration in mouse. Minimum active dose was reported, with the percent reversal at 10 mg/kg in parenthesis; I=inactive. Type of data set: functional, organism-based. On the set-up: dose 10 mg/kg. A digest of the protocol:
as §3

Data set [27] is filed under the species Mus musculus. Nature of the data set: Mouse behavior activity was determined; Depressant-Stimulant. Type of data set: functional, organism-based. A digest of the protocol:
as §2

The species entered for data set [28] is Mus musculus. The data set is described as follows: Righting ability was determined in mice […] rapid rolling (aroused). Type of data set: functional. In outline:
as §4

The test system of data set [29] is Mus musculus. Nature of the data set: Evaluated in vivo for reserpine hypothermia after oral administration in mouse. Minimum active dose was reported; 10-30% reduction. Type of data set: functional, organism-based. A digest of the protocol: as §3
The species named for data set [30] is Mus musculus. The data set is described as follows: Mouse behavior activity was determined; Dwk=Depressant Weak. Type of data set: functional, organism-based. In outline:
as §2

The species entered for data set [31] is Mus musculus. Nature of the data set: Evaluated for antagonism of reserpine induced hypothermia;I= Inactive. Type of data set: functional, organism-based. In outline:
as §3

For data set [32], the species on record is Mus musculus. Nature of the data set: Compound was evaluated for maximal electroshock antagonism (MES) against mice; Inactive. Type of data set: functional, organism-based. A digest of the protocol:
as §1

Data set [33] deals with Mus musculus. Nature of the data set: Compound was evaluated in vivo for reserpine hypothermia after oral administration in mouse. Minimum active dose was reported; rigidity was potentiated by compound. Type of data set: functional, organism-based. A digest of the protocol:
as §3

The species named for data set [34] is Mus musculus. The data set is described as follows: Mouse behavior activity was determined; S-D=Stimulant-Depressant. Type of data set: functional, organism-based. In outline:
as §2

Take `COC(=O)NC1=NC(c2ccccc2)C(C)N1` (configuration not stated): the ED50 (commonly the dose that gives a 50% effect, or the effect in half of the subjects) in data set [1] is 90 mg/kg. Also, the LD50 (as a rule, the dose expected to kill half of the subjects tested) in data set [2] turned out to be 200 mg/kg. In data set [3], the Mouse behavior activity result is recorded as “Stimulant Weak”. The “Log k'” value in [4] turned out to be 0.15.

On to `COC(=O)NC1=NC(c2cccc(F)c2)CN1` (configuration not stated), for which the ED50 is 70 mg/kg in data set [1] and 36 mg/kg in data set [6]. Also, the LD50 in data set [2] came out at 200 mg/kg. Further, the Mouse behavior activity entry in data set [5] is “Depressant”. The “Log k'” value in data set [4] is -0.1.

As for `CCOC(=O)NC1=NC(c2cccc(Br)c2)CN1` (configuration not stated), the ED50 entry in data set [7] was “inactive”. The compound further gave an HYPO in data set [8] of under 0.5 mg/kg. The “Log k'” value in [4] was 0.77.

As to `CCOC(=O)NC1=NC(c2cccc(Cl)c2)CN1C` (configuration not stated), in [9], the Mouse behavior activity result is listed as “Depressant”. In addition, the 50% effect level in [1] (ED50) was put at a dose of 74 mg/kg. In addition, the LD50 in data set [2] was determined as 300 mg/kg. This compound showed a Loss of righting reflex in data set [10] of 70 mg/kg. Moreover, the HYPO in [11] was under 0.5 mg/kg. In data set [4], the “Log k'” value turned out to be 0.78.

`COC(=O)NC1=NC(c2cccc(C)c2)CN1` (configuration not stated): the ED50 was 100 mg/kg in [1] and 51 mg/kg in data set [6]. For the same compound, in [2], the LD50 came to 500 mg/kg. The values for the Loss of righting reflex in data set [12] and in data set [10] were 157 mg/kg and 100 mg/kg, respectively. The HYPO result in data set [13] is “excessive variability”. Besides, the Mouse behavior activity result in [14] is “Depressant”. Further, the “Log k'” value in data set [4] is 0.26.

`CC(C)COC(=O)NC1=NC(c2ccccc2)CN1` (configuration not stated) displayed a median lethal dose (LD50) in [2] of 700 mg/kg. Moreover, the HYPO result in [15] is “inactive”. Moreover, in [16], the Mouse behavior activity result was “Depressant”. For the same compound, the ED50 entry in data set [17] was “inactive”. Also, the ED50 in [18] was 10-30% reduction. In addition, the “Log k'” value in data set [4] is reported as 0.94.

Turning to `CCOC(=O)NC1=NC(c2cccc(F)c2)CN1C` (configuration not stated), the ED50 entry in data set [19] and in data set [20] was “inactive” throughout. Moreover, in data set [11], the HYPO is under 0.5 mg/kg. In data set [4], the “Log k'” value worked out at 0.51.

In the case of `COC(=O)NC1=NC(c2ccc(OC(C)=O)cc2)CN1C` (configuration not stated), the LD50 in data set [2] was 700 mg/kg. For the same compound, in [21], the HYPO entry is “inactive”. For the same compound, the ED50 entry in data set [22] and in [24] was “inactive” throughout. Besides, the Mouse behavior activity result in [23] is given as “Depressant - weak”. Besides, the “Log k'” value in data set [4] is on record as 0.2.

Consider `COC(=O)NC1=NC(c2ccc(C=O)cc2)CN1C` (configuration not stated), for which, in data set [25], the Mouse behavior activity entry is recorded as “Depressant - weak”. This compound gave an LD50 in data set [2] of over 300 mg/kg. For the same compound, the ED50 entry in [22] and in data set [26] was “inactive” each time. Moreover, in [8], the HYPO is over 0.5 mg/kg. Moreover, the “Log k'” value in data set [4] is listed as -0.53.

For the compound `CC(C)OC(=O)NC1=NC(c2ccccc2F)CN1C` (configuration not stated), the ED50 in data set [1] came out at 23 mg/kg. Moreover, the LD50 in data set [2] worked out at 700 mg/kg. Further, the Mouse behavior activity entry in data set [27] is “Depressant-Stimulant”. Also, the values for the Loss of righting reflex in data set [28] and in data set [10] were 55 mg/kg and 11 mg/kg, respectively. Besides, the “Log k'” value in data set [4] was 0.77.

For `CCOC(=O)NC1=NC(c2ccc(C(C)C)cc2)CN1` (configuration not stated), the LD50 in data set [2] amounted to 200 mg/kg. Moreover, in data set [29], the ED50 is 10-30% reduction. Moreover, the Mouse behavior activity entry in data set [30] is on record as “Depressant - weak”. The HYPO result in data set [31] was “inactive”. In addition, the ED50 result in [32] was “inactive”. For the same compound, in data set [4], the “Log k'” value came out at 1.3.

On to `CCOC(=O)NC1=NC(c2ccccc2)CN1C` (configuration not stated), for which, in [33], the P entry was “rigidity was potentiated by compound”. Further, it took a dose of 78 mg/kg to reach the 50% effect level in data set [1] (ED50). The 50% lethal dose (LD50) in data set [2] amounted to 200 mg/kg. The compound further returned an HYPO in data set [8] of under 0.5 mg/kg. The Mouse behavior activity result in data set [34] is “Stimulant-Depressant”. The same compound displayed a Loss of righting reflex in data set [10] of 100 mg/kg. Moreover, the “Log k'” value in data set [4] is listed as 0.41.

For the compound `COC(=O)NC1=NC(c2ccccc2)CN1C` (configuration not stated), in data set [33], the P entry was “rigidity was potentiated by compound”. Further, the 50% effect level in [1] (ED50) was put at a dose of 107 mg/kg. Further, the LD50 in [2] was 200 mg/kg. In addition, in data set [34], the Mouse behavior activity result was “Stimulant-Depressant”. The “Log k'” value in [4] amounted to 0.06.
